Published values collected from several papers.
Lines come from different studies, so protocols differ.
Target: Serine/threonine-protein kinase WNK2 (WNK2, Homo sapiens, UniProt Q9Y3S1)

| Structure (SMILES) | effect on | method | tested at | remaining binding [%] |
| --- | --- | --- | --- | --- |
| O=C(NCCCN1CCOCC1)c1ccc(Nc2nccc(-c3cc4ccccc4s3)n2)cc1 | binding | competition with immobilised ligand | 1 µM | 60 |
| O=C(NCC1CCOCC1)c1n[nH]cc1NC(=O)c1c(F)cccc1F | binding | competition with immobilised ligand | 1 µM | 81 |
| Cc1cnc(Nc2ccc(C(=O)N3CCC(N4CCCC4)CC3)cc2)nc1-c1cc2ccccc2s1 | binding | competition with immobilised ligand | 1 µM | 69 |
| C[C@@H](c1cccc(C#N)c1)n1cc(Cl)cc(C(N)=O)c1=N | cell-free assay | competition with immobilised ligand | 1 µM | 67 |
| CN(C)c1ncc(F)c(-c2cnn3ncccc23)n1 | binding | – | 1 µM | 82 |
| CCS(=O)(=O)c1cc2cc(C[C@@](O)(CC(C)(C)c3ccc(F)cc3C(N)=O)C(F)(F)F)[nH]c2cn1 | cell-free assay | competition with immobilised ligand | 1 µM | 46 |
| O=C(c1ccc(Nc2nccc(-c3cc4ccccc4s3)n2)cc1)N1CCC(N2CCCC2)CC1 | binding | competition with immobilised ligand | 1 µM | 87 |
| CN(C)c1nccc(-c2cnn3ncccc23)n1 | binding | – | 1 µM | 37 |
| Cc1c(NC(=O)c2cc(C(N)=O)nc3cc(F)ccc23)c(C(F)(F)F)nn1Cc1ccc(C(C)(C)C)cc1 | cell-free assay | competition with immobilised ligand | 1 µM | 100 |
| c1cnn2ncc(-c3ccnc(N4CCC45COC5)n3)c2c1 | binding | – | 1 µM | 78 |
| C=CC(=O)N1CCC(C(=O)NCC(=O)N2CCN(c3nc(-c4cnc(N)nc4C(F)F)nc(N4CCOCC4)n3)CC2)CC1 | binding | competition with immobilised ligand | 1 µM | 92 |
| C[C@@H](c1ccc(-n2cnc3c(N)ncnc32)cc1)N1CCc2nn(C)c(Cc3ccccc3)c2C1=O | binding | competition with immobilised ligand | 0.1 µM | 65 |
| CNC(=O)[C@@H]1CC[C@@H](n2c(-c3ccc4cnccc4c3)nc3ccc(C(=O)NCc4cccc(C(N)=O)c4)cc32)C1 | binding | competition with immobilised ligand | 1 µM | 100 |
| N[C@H]1CCN(c2nccc(-c3cnn4ncccc34)n2)C1 | binding | – | 1 µM | 100 |
| Cc1nc(Cc2cccc(C(F)(F)F)c2)sc1-c1ccc(C(N)=O)nc1 | cell-free assay | competition with immobilised ligand | 1 µM | 100 |
| COc1cnc(Nc2cccc(S(N)(=O)=O)c2)nc1N1CCN(c2ccccc2)CC1 | binding | competition with immobilised ligand | 1 µM | 35 |
| C[C@H]1CCN(c2nccc(-c3cnn4ncccc34)n2)C1 | binding | – | 1 µM | 98 |
| CC(C)(O)c1cncc(-c2nc3ccc(F)cc3n2C2CC2)c1 | cell-free assay | competition with immobilised ligand | 1 µM | 100 |
| F[C@@H]1CCN(c2nccc(-c3cnn4ncccc34)n2)C1 | binding | – | 1 µM | 100 |
| Cc1c[nH]c2nccc(Oc3c(F)cc(Nc4cc(Cl)nc(N)n4)cc3F)c12 | cell-free assay | competition with immobilised ligand | 0.1 µM | 96 |
